High-throughput results (PubChem)
Most compounds without a hit are left out; they make up all but 1.2% or so of the library.
ZTA counter = counter-screen for EBNA-1 inhibitors: inhibitors of Epstein-Barr virus ZTA. inhibition, % at 11 µM. ZTA-DNA binding, fluorescence polarization. 320,000 compounds, 0.15% hits; in the data active = inhibition above about 33%
Target sequence (P03206 whole entry, looked up): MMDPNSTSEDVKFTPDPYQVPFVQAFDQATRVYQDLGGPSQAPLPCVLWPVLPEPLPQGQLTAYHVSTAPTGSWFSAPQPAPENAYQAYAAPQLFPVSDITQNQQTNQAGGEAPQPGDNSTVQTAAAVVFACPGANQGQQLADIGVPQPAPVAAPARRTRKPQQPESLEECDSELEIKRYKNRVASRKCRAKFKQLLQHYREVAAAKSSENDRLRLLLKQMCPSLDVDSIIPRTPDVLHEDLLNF
core dimer inh = inhibitors of HCV core protein dimerization, primary screen, biochemical, TR-FRET, high-throughput; inhibition, % at 5 µM; 300,000 compounds, 0.33% hits; TR-FRET GST/Flag-core106 dimerization, 1536-well;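 active = inhibition above the mean of all tested compounds plus 3 SD, set per screening campaign, cut at about 45% in these data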
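assay system = GST-tagged and Flag-tagged HCV core protein residues 1-106 | controls = unlabelled core106 and no-GST-core106 wells | incubation = compound-protein-antibody incubation 4 h at 22.5 °C | probe or stimulus = Eu donor and XL665 acceptor anti-tag antibodies | read-out = % inhibition based on acceptor/donor emission ratio | signal = TR-FRET 671 and 617 nm emission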
EBNA-1 inhibitor = EBNA-1 DNA-binding inhibitors, primary screen, biochemical, fluorescence polarization. inhibition, % at 14.8 µM. 300,000 compounds, 0.34% hits; in the data active = inhibition above about 28%
NS3 helicase inh = inhibitors of HCV NS3 helicase, primary screen, biochemical, Cy5 molecular beacon fluorescence. inhibition, % at 10.9 µM. NS3 helicase DNA unwinding. 290,000 compounds, 0.56% hits;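 active = inhibition above the mean of all tested compounds plus 3 SD, set per campaign, cut at about 35% in these data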;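 also: 0% = DMSO wells and 100% = thioflavine S control wells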
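assay system = NS3 helicase fragment of HCV | buffer or medium = MOPS pH 6.5, MgCl2, DTT, Tween20, BSA | timing = 60 min unwinding reaction at 25 °C after ATP addition | signal = Cy5 beacon fluorescence read at start and 1 h | read-out basis = % inhibition of unwinding | control set = low DMSO, high thioflavine S at 110 µM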
EBNA-1 inh conf = EBNA-1 DNA-binding inhibitors, retest, confirmation, biochemical, fluorescence polarization, triplicate | inhibition, % at 14.8 µM | 830 compounds, 35% hits | shares compounds with EBNA-1 inhibitor | Recombinant EBNA-1 DBD, Cy5-DNA fluorescence polarization;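 active = mean inhibition across replicates above a set limit taken from the earlier primary screen, cut at about 28% in these data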;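 also: plate controls were EBNA-1 protein with DMSO for no effect and wells lacking EBNA-1 for full effect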
ZTA DNA inh trip = EBV Zta DNA binding inhibitors, counter-screen for EBNA-1 inhibitor project, biochemical, fluorescence polarization, triplicate | shares compounds with EBNA-1 inhibitor | Zta-ZRE DNA binding, Cy5 fluorescence polarization | inhibition, % at 11.1 µM | 830 tested, under 10 active;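 active = mean inhibition over triplicates above a set limit taken from the primary EBNA-1 screen, cut at about 37% in these data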;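 also: purified full length Zta protein with Cy5 labeled ZRE DNA probe; 0% = Zta with DMSO and 100% = wells lacking Zta protein; inhibitors lower polarization by freeing the labeled DNA probe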
An asterisk follows results filed as active; . = no result given.

SMILES | ZTA counter | core dimer inh | EBNA-1 inhibitor | NS3 helicase inh | EBNA-1 inh conf | ZTA DNA inh trip
Cc1ccc(CCN2C(Nc3ccccc3)=NC[C@@H]2C)cc1 | -15 | -6 | -3 | . | . | .
NC(=O)c1cc(-c2ccccc2)sc1NC(=O)Cc1ccc(S(=O)(=O)N2CCOCC2)s1 | -5 | 43 | 31* | -9 | 53* | 3
O=C(Cc1cccs1)NCCc1ccc(Cl)cc1 | 10 | 2 | 4 | 5 | . | .
Cn1c(C(=O)N2CCN(c3nc4ccccc4s3)CC2)cc2sccc21 | 7 | 2 | 51* | -2 | 31* | 2
Cc1cc(C)c2cccc(NC(=S)NC(=O)c3ccccc3)c2n1 | 2 | 5 | 34* | 6 | 28* | 5
COc1ccc(N=Cc2c(O)n(-c3ccc(OC)cc3)c(=O)c3ccccc23)cc1 | 9 | 13 | 65* | -18 | 56* | 8
O=C(Nc1ccc2oc(-c3ccc4ccccc4c3)nc2c1)c1ccc2c(c1)OCCO2 | 12 | 2 | 31* | 5 | 25 | 9
Cc1ccc(S(=O)(=O)N2CCCC(C(=O)Nc3ccc(NC(=O)c4ccccn4)cc3)C2)cc1 (stereo not drawn) | 15 | 6 | 78* | 10 | 31* | -10
COc1cc(NC(=O)CSc2nc3ccccc3c(=O)n2C)ccc1NC(=O)c1ccco1 | -1 | -5 | 40* | 0 | 28* | 6
COc1ccc(CCC(=O)Nc2ccc3c(c2)OCO3)cc1 | -13 | 7 | -10 | 1 | . | .
Cc1ccc(S(=O)(=O)N(C(=N)N)c2nc(N(C)C)nc(N(C)C)n2)cc1 | 6 | 3 | 31* | -2 | 5 | 5
COc1ccccc1NC(=O)Cc1nnc(SCC(=O)NC2=NCCS2)n1C | -23 | -12 | -6 | 12 | . | .
Cc1nn(Cc2ccccc2)c(C)c1NC(=O)c1cc(-c2ccc3c(c2)OCO3)on1 | -13 | 9 | 42* | 2 | 43* | 4
COC(=O)/C=C1/SC(=Nc2ccc(Cl)c(Cl)c2)NC1=O | -2 | 7 | 41* | -2 | -8 | -10
O=C(CCCSc1ccccc1)Nc1ccc(Cl)c(S(=O)(=O)N2CCOCC2)c1 | 10 | . | . | . | . | .
CC(=O)C1=C(O)C(=O)N(c2ccc(O)cc2)C1c1ccc(Cl)cc1 (stereo not drawn) | -3 | 4 | 2 | 8 | . | .
NS(=O)(=O)c1ccc(NC(=O)c2ccc(COc3ccccc3)o2)cc1 | 3 | -3 | 39* | 0 | 20 | -2
CCN(CC)CCNC(=O)c1nn(-c2ccc(C)cc2)c(=O)c2c1c1ccccc1n2C | -1 | 3 | -4 | -22 | . | .
Cc1ccc(C(=O)N/C(=C\c2ccco2)C(=O)N2CCOCC2)cc1C | -18 | 2 | -17 | 30 | . | .
COc1ccc(N2CCN(CCCNC(=O)C(=O)c3c(C)[nH]c4ccccc34)CC2)cc1 | 6 | 0 | -9 | -60 | . | .
C/C(=N\NC(=O)c1c(Br)cnn1C)c1ccc(NC(=O)c2ccc(F)cc2)cc1 | -12 | -5 | 50* | 3 | 69* | 1
O=C1/C(=C/c2ccsc2)N2CCC1CC2 | 14 | -8 | -3 | 7 | . | .
COc1ccc(-c2nn(-c3ccccc3)cc2C(=O)NC2CC2)cc1 | -8 | . | . | . | . | .
Cc1ccn(CCSCC(=O)O)n1 | -13 | -5 | -4 | -3 | . | .
Cc1ccc2nc(-c3cccc(NC(=O)c4ccc5c(c4)OCCO5)c3)oc2c1 | 19 | 7 | 35* | -2 | 23 | 7
SMILES | ZTA counter | core dimer inh | EBNA-1 inhibitor | NS3 helicase inh | EBNA-1 inh conf | ZTA DNA inh trip
Nc1nc(N(Cc2ccccc2)Cc2ccccc2)nc(C(F)(F)F)n1 | -18 | . | . | . | . | .
CCCOc1ccc(/C=C/C(=O)NC2CCCCC2)cc1 | -1 | -3 | 3 | -9 | . | .
COCCn1c(Cc2ccccc2)nnc1SCC(=O)NC(C)(C)C | -8 | -4 | -5 | 1 | . | .
O=C(COC(=O)c1cc(Br)ccc1O)Nc1ccc2c(c1)OCCO2 | 6 | -1 | 49* | . | 22 | 1
CCOc1ccc2nc3ccc4[nH]onc4c3c2c1 | 1 | -1 | 31* | -4 | 9 | -1
COc1cccc(OC)c1C(=O)Nc1nc2cc3c(cc2s1)OCO3 | -3 | 9 | 33* | 0 | 60* | 7
COc1ccc(NC(=O)CCC(=O)c2cccs2)cc1S(=O)(=O)Nc1ccc(Cl)cc1 | 16 | 3 | 34* | -11 | 17 | 0
Cc1ccc(NC(=O)CN2C(=O)NC(Cc3c[nH]c4ccccc34)C2=O)cc1 (stereo not drawn) | 4 | . | . | . | . | .
Cc1ccc(NC(=O)COc2ccc(/C=N/NC(=O)CSCc3ccccc3)cc2)cc1 | -18 | 7 | 11 | -14 | . | .
O=C(Nc1nc2ccccc2s1)c1ccc([N+](=O)[O-])o1 | -7 | -1 | 7 | 21 | . | .
COc1ccc(-c2ccc(C#N)c(SCC(=O)NCc3ccco3)n2)cc1OC | -6 | 4 | 45* | 9 | 41* | 0
COc1ccc2c(c1)CC(C(=O)Nc1ccc(Cl)cc1)/C(=N/O)O2 (stereo not drawn) | . | . | . | -8 | . | .
Cc1nc2sc3c(c2c(=O)[nH]1)CCC3 | 13 | -3 | 7 | 10 | . | .
O=S(=O)(c1ccc2nc(-c3ccccc3)[nH]c2c1)N1CCN(c2ccc(Cl)cc2)CC1 | 0 | 17 | 37* | 8 | 13 | 9
O=C(CCn1cnc2ccccc2c1=O)Nc1nc(-c2ccc(Br)cc2)cs1 | 16 | -21 | 32* | -4 | 44* | 26
C=CCn1c(=NC(=O)c2cc(-c3cccs3)nc3ccccc23)sc2cc(S(N)(=O)=O)ccc21 | 7 | 6 | 29* | 14 | 22 | 10
CC1CCN(S(=O)(=O)c2ccc(NC(=O)Cn3nnc(-c4ccccc4)n3)cc2)CC1 | 19 | 0 | 30* | -35 | 5 | -15
COc1ccc(CNc2nc(NCc3ccc(OC)cc3)c3[nH]cnc3n2)cc1 | -7 | -8 | 39* | . | 7 | 11
CC1CCCCC12NC(=O)N(CC(=O)NCCc1ccc(S(N)(=O)=O)cc1)C2=O (stereo not drawn) | -1 | . | . | . | . | .
O=C(N/C(=C/c1cccc([N+](=O)[O-])c1)C(=O)N1CCOCC1)c1ccccc1Br | -4 | -9 | -5 | 19 | . | .
O=S(=O)(c1ccc(F)c(Cl)c1)N1CCN(C/C=C/c2ccccc2)CC1 | -31 | . | . | . | . | .
O=C(NCc1cccs1)C1CC(=O)N(c2ccc(Cl)cc2)C1 (stereo not drawn) | -6 | -2 | -16 | -11 | . | .
